This note sets out measurements from ChEMBL document CHEMBL1144897, “A potent, selective inhibitor of matrix metalloproteinase-3 for the topical treatment of chronic dermal ulcers” (J Med Chem, 2003).

One experiment deals with Stromelysin-1 (Homo sapiens, UniProt P08254).
The target of a further experiment is T1, Matrilysin (Homo sapiens, UniProt P09237).
T1 sequence (P09237 whole entry): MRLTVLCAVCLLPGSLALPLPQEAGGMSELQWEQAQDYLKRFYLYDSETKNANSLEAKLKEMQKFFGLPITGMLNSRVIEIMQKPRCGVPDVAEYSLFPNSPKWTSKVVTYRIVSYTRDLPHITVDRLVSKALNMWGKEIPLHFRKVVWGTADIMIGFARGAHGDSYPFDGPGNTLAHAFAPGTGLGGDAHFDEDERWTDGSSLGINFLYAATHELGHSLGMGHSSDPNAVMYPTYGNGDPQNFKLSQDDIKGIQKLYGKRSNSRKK
Briefly: Inhibition of human matrix metalloprotease-7 (MMP-7).

The target of experiment [1] is Matrix metalloproteinase-9 (Homo sapiens, UniProt P14780). Briefly: Inhibition of human matrix metalloprotease-9 (MMP-9). The procedure, abridged:
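Human catalytic-domain MMP-9 stock (1 μM) activated with 1 mM APMA for 1 h at 37 °C. Assayed at 1 nM enzyme in Tris buffer pH 7.5 (100 mM Tris, 100 mM NaCl, 10 mM CaCl₂, 0.16% Brij 35) with ≤1% DMSO. Inhibitor preincubated 15 min at 37 °C, then 5 μM Mca-Arg-Pro-Lys-Pro-Tyr-Ala-Nva-Trp-Met-Lys(Dnp)-NH₂ added for 1 h at 37 °C. Fluorescence read at ex 328/em 393 nm; IC50 taken from dose–response.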

Experiment [2] addresses Matrix metalloproteinase-14 (Homo sapiens, UniProt P50281). Description: Inhibition of Matrix metalloprotease-14. The procedure, abridged:
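Catalytic-domain MMP-14 stock (10 μM) activated with trypsin (5 μg/mL) for 20 min at 25 °C, then quenched with soybean trypsin inhibitor (50 μg/mL). Run in Tris buffer pH 7.5 (100 mM Tris, 100 mM NaCl, 10 mM CaCl₂, 0.16% Brij 35) with 1 nM enzyme and 10 μM Mca-Pro-Leu-Gly-Leu-Dpa-Ala-Arg-NH₂ (final). Fluorogenic cleavage read; IC50 derived.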

Matrix metalloproteinase-9, sequence (P14780 whole entry): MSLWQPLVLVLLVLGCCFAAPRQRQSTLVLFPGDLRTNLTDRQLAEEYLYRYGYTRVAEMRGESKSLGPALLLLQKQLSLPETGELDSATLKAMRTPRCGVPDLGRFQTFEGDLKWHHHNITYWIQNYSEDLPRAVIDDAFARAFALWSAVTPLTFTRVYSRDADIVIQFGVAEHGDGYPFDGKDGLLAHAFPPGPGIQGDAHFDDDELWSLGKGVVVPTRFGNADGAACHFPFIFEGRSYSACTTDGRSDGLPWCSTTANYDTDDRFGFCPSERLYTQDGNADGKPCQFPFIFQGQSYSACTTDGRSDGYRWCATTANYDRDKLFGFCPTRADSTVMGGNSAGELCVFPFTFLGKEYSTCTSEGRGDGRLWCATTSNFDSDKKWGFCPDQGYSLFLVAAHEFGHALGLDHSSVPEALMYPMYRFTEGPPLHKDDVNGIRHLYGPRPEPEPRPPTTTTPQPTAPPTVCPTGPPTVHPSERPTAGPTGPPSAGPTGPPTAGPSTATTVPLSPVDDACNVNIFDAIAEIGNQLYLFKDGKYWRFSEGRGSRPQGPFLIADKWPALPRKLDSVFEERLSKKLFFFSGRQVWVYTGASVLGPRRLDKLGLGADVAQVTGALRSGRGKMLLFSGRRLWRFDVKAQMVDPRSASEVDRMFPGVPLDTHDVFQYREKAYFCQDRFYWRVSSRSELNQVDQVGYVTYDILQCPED
Stromelysin-1, sequence (P08254 whole entry): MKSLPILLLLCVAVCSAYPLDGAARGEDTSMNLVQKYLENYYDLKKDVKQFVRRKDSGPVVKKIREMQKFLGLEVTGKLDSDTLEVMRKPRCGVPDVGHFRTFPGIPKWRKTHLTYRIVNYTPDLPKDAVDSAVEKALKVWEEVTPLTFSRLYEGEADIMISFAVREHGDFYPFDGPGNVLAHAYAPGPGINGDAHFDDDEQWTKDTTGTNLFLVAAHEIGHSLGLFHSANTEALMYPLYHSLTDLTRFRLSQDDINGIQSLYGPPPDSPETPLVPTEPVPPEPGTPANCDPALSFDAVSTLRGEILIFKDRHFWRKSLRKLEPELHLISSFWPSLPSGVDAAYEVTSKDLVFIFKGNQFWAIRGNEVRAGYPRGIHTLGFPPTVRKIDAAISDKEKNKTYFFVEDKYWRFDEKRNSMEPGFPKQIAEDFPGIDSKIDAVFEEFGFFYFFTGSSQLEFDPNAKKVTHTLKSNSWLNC

With `CNC(=O)[C@H](Cc1ccc(OC)cc1)NC(=O)[C@@H](CC(=O)NO)CC(C)C`, the half-inhibitory concentration (IC50) against Stromelysin-1 and at Matrilysin was 0.03 µM each time.
In the case of `CNC(=O)[C@H](Cc1ccccc1)NC(=O)[C@H](CC(C)C)[C@H](CSc1cccs1)C(=O)NO` [BATIMASTAT], the 50% inhibitory concentration (IC50) in experiment [1] was 0.0006 µM; in experiment [2] it was 0.0046 µM.

Broadly, the IC50 is the concentration that gives 50% inhibition.
